# Assay outcomes deposited in PubChem BioAssay by Johns Hopkins Ion Channel Center.
# RGS4 act = potentiators or activators of RGS4; HEK293 M3R/inducible RGS4, carbachol calcium flux Fluo4; active compounds read low; AID 463111; 310,000 compounds, 0.92% hits; B-score at 10 µM;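 active means B-score of the integrated calcium signal more than 4 SD below the library mean, with starting fluorescence not abnormally high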;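 further: negative B-score means reduced calcium response which marks RGS4 activation or potentiation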
#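 Detection: kinetic calcium fluorescence imaging with Fluo4-AM dye, 2 µM / Material: HEK293 cells with stable M3R and inducible RGS4 / Schedule: recording 10 s baseline at 1 Hz, 100 s post-agonist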
# MrgX1 antagonist = human MrgX1 receptor antagonism, primary screen; AID 588676; B-score at 10 µM; 310,000 compounds, 1.3% hits; MRGX1-HEK293 calcium flux, Fluo-4, BAM8-22 antagonism; active compounds read low;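 active means calcium-response B-score plate-corrected more than 3 library SD below zero, starting fluorescence within 5 deviations, no agonist response on first addition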;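 further: peak minus trough fluorescence over baseline after final BAM8-22 challenge near maximal dose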
# Target sequence (Q96LB2 whole entry, looked up): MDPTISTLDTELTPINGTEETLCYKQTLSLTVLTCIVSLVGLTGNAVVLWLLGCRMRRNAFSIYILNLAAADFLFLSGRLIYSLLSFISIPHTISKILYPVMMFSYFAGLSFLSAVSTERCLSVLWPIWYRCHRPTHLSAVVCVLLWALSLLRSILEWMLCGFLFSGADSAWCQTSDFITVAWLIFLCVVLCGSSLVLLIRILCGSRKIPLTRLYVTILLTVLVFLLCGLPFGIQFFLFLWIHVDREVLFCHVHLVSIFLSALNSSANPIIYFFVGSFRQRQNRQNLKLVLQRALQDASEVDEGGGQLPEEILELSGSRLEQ
# MrgX1 allo act = allosterically activates human MrgX1 receptor signaling; Q96LB2; MrgX1-HEK293, Fluo-4 calcium flux, FDSS; active compounds read high; B-score at 10 µM; 310,000 compounds, 0.63% hits; AID 588675;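 active means plate-corrected calcium response at least 3 library SD above typical, normal starting fluorescence, not activating the receptor alone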;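 further: compound read alongside a low EC10 to EC30 dose of BAM8-22 agonist; peak minus trough fluorescence over baseline measured at the second addition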
# RGS4 block = inhibitors of human RGS4; P49798; 310,000 compounds, 0.45% hits; B-score at 10 µM; AID 463165; HEK293 M3R/RGS4 inducible, Fluo-4 calcium flux; active compounds read high; triggered by carbachol at its EC20;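 active means B-score, a plate-corrected calcium signal, over three deviations above library mean, with baseline fluorescence within five deviations of library mean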;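 further: RGS4 expression induced by doxycycline in cells with stable M3 receptor; B-score is computed from the integrated fluorescence ratio over baseline after carbachol; higher B-score means a larger calcium signal and so more RGS4 inhibition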
# Target sequence (P49798 whole entry, looked up): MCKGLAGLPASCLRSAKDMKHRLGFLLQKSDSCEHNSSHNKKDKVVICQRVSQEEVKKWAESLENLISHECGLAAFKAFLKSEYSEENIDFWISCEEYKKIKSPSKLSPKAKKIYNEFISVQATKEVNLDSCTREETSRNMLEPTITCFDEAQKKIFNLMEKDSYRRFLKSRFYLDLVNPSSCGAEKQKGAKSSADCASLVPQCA
# MrgX1 agonist = human MrgX1 receptor agonism, primary screen | AID 588627 | MrgX1-HEK293 cells, Fluo-4 calcium fluorescence, agonist mode; active compounds read high | Q96LB2 | 310,000 compounds, 0.44% hits | B-score at 10 µM;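 active means calcium response B-score plate-corrected fluorescence ratio at least 3 library SD, with starting fluorescence B-score inside 5 SD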
#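 Material: HEK293 cells stably expressing human MrgX1 receptor | Quantity: 15,000 cells per well | Times: Cells plated overnight, dye loaded 0.5 h 37 °C, 0.5 h room temperature | Measured by: Kinetic Fluo-4 NW fluorescence of intracellular calcium | Control set: Positive and negative controls per plate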
# MrgX1 allo conf = confirmation of human MrgX1 receptor positive allosteric modulators. shares compounds with MrgX1 allo act. MrgX1-HEK293, Fluo-4 calcium fluorescence, FDSS. activation (ratio percentage), % at 10 µM. 1,200 compounds, 13% hits. AID 602413;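 active means ratio at least 3 SD above the weak peptide control, stable starting fluorescence, no direct agonism earlier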;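 further: compound followed by low BAM8-22 agonist challenge near EC20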
# MrgX1 antag conf = human MrgX1 receptor antagonism, re-confirmation screen; shares compounds with MrgX1 antagonist; MrgX1-HEK293, BAM8-22 calcium flux, Fluo-4; active compounds read low; 2,300 compounds, 19% hits; remaining BAM8-22 calcium response % of control (active compounds read low), % at 10 µM;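 active means remaining agonist calcium response no higher than 100% minus 3 SD of agonist-only control wells, with starting fluorescence near control levels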;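 further: agonist BAM8-22 given at a near maximal EC90 to ECmax level; peak minus minimum fluorescence divided by baseline after agonist addition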
# HEK293 Ca flux = counter-screen for MrgX1 antagonists: effect in parental HEK293 cells; 4,000 compounds, 2% hits; Fluo-4 calcium fluorescence, FDSS; fluorescence ratio F(max-min)/F0 at 10 µM; shares compounds with MrgX1 antagonist;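 active means duplicate-averaged calcium fluorescence ratio at least three times the standard deviation of buffer wells, a nonspecific response in parental cells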
# HEK293 Ca counter = counter-screen for MrgX1 allosteric activators: effect in parental HEK293 cells. shares compounds with MrgX1 antagonist. parental HEK293 calcium flux, Fluo-4 fluorescence ratio; active compounds read high. fluorescence ratio F(max-min)/F0 at 10 µM. 4,000 compounds, 0.4% hits;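 active means calcium fluorescence ratio, averaged over duplicates, at least 3 SD of the buffer-well ratio, meaning a nonspecific response in receptor-free cells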;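 further: untransfected parental HEK293 lacking MrgX1 used as counterscreen for MrgX1 allosteric activators; fluorescence change taken during the second addition on a kinetic imager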
# HEK293 Ca cntr2 = MrgX1 activator counter-screen hit in parental HEK293 cells | 4,000 compounds, 8.7% hits | AID 624115 | Fluo-4 calcium fluorescence (FDSS); active compounds read high | shares compounds with MrgX1 antagonist | fluorescence ratio F(max-min)/F0 at 10 µM;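 active means calcium fluorescence ratio at least three times the spread of buffer wells, meaning a non-specific response in parental cells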
# * = called active by the depositor; i = inactive; nt = no result shown. An excerpt weighted towards active compounds, which were near 3.5% of everything screened.
SMILES,RGS4 act,MrgX1 antagonist,MrgX1 allo act,RGS4 block,MrgX1 agonist,MrgX1 allo conf,HEK293 Ca flux,HEK293 Ca counter,HEK293 Ca cntr2,others
Cc1ccc(-c2cc(-c3n[nH]c(=S)n3C)c3ccccc3n2)cc1,i,i,11*,i,i,i,i,i,i,
Cc1sc2nc(-c3ccc(Br)cc3)oc(=O)c2c1C,i,i,6.6*,i,i,i,i,i,i,
CC(O)CNc1nc2ccccc2n1CC(=O)NC12CC3CC(CC(C3)C1)C2 (stereo not drawn),i,i,7.4*,i,i,i,i,i,i,
CC(=O)c1sc(NS(=O)(=O)c2ccc(C)cc2)nc1-c1ccccc1,i,i,16*,i,i,i,i,i,i,
COc1ccc(/C=C2/C(=N)N3N=C(CC(=O)N4CCCC4)SC3=NC2=O)cc1OC,i,i,i,i,i,nt,nt,nt,nt,
COc1cccc(CNc2cnc3ccccc3c2)c1O,i,i,7.1*,i,i,i,i,i,i,
CC(Cc1cccs1)NC(=O)CCCn1nnnc1CN1CCOCC1 (stereo not drawn),i,i,i,i,i,nt,nt,nt,nt,
O=C(CN1C(=O)NC2(CCCC2)C1=O)N1CCN(S(=O)(=O)c2ccccc2F)CC1,i,i,i,i,i,nt,nt,nt,nt,
CCC(C)NCCOc1ccccc1C (stereo not drawn),i,i,13*,i,i,i,i,i,i,
Cc1ccc(Nc2ncccc2C(=O)NCc2cccs2)c(C)c1,i,i,i,i,i,nt,nt,nt,nt,
Cc1ccc2oc(C(=O)N3CCCCCC3)c(C)c2c1,i,i,6.5*,i,i,i,i,i,i,
CCOC(=O)c1c(-c2ccc(C)o2)csc1N,i,i,i,i,i,nt,nt,nt,nt,
CCOc1cc(CNCc2cccs2)ccc1OCC(=O)NC(C)(C)C,i,i,i,i,i,nt,nt,nt,nt,
CC1(C)CC(=O)c2sc(NS(=O)(=O)c3ccccc3)nc2C1,i,i,13*,i,i,i,i,i,i,
CC(C)C(c1nnnn1C1CCCCC1)N1CCCc2ccccc21 (stereo not drawn),i,i,i,i,i,nt,nt,nt,nt,
CCSc1nc2c(c(=O)[nH]1)C(c1cccnc1)C(C(=O)OC)=C(C)N2 (stereo not drawn),i,i,8.5*,i,i,i,i,i,i,
Cc1ccc(C(=O)COC(=O)CCN2C(=O)C3C4C=CC(C5CC45)C3C2=O)cc1 (stereo not drawn),i,i,i,i,i,nt,nt,nt,nt,
COC(=O)c1ccc(NC(=S)Nc2ccc(O)cc2)cc1,i,i,i,i,i,nt,nt,nt,nt,
O=C(O)C1Sc2[nH]c(=O)sc2C2c3cc(Br)ccc3OC(=O)C12 (stereo not drawn),i,i,6.5*,i,i,i,i,i,i,
CC(C)(C)c1nnc(NC(=O)CCS(=O)(=O)c2ccccc2)s1,i,i,43*,i,i,i,i,i,i,
CC(=O)c1ccc(N(CC(=O)NC2CCCC2)C(=O)CCC(=O)Nc2cc(C)on2)cc1,i,i,i,i,i,nt,nt,nt,nt,
COc1cc(-c2noc(C)c2-c2ccc(N(C)C)nc2)cc(OC)c1OC,i,-5*,7.7*,i,i,i,i,i,i,MrgX1 antag conf=i
COCCn1c(=S)[nH]c2cc(C(=O)N(CCO)Cc3ccccc3)ccc2c1=O,i,i,i,i,i,nt,nt,nt,nt,
CC1=C(C(=O)OCc2ccccc2)C(c2ccccc2Br)NC(=O)N1 (stereo not drawn),i,i,i,i,i,nt,nt,nt,nt,
Cn1c(SCC(=O)Nc2ccc(Br)cc2)nc(O)cc1=O,i,i,i,i,i,nt,nt,nt,nt,
SMILES,RGS4 act,MrgX1 antagonist,MrgX1 allo act,RGS4 block,MrgX1 agonist,MrgX1 allo conf,HEK293 Ca flux,HEK293 Ca counter,HEK293 Ca cntr2,others
O=C(Nc1nnc(-c2cccs2)o1)c1ccc(S(=O)(=O)N2CCOCC2)cc1,i,i,i,i,i,nt,nt,nt,nt,
CCN1CCN(C(=O)CN(c2cc(OC)ccc2OC)S(C)(=O)=O)CC1,i,i,i,i,i,nt,nt,nt,nt,
CC(CNC(=O)CCC(=O)N1CCOc2ccccc21)c1ccccc1 (stereo not drawn),i,i,i,i,i,nt,nt,nt,nt,
Cc1ccc(-c2csc(N=C(N)N)n2)cc1,i,i,7*,i,i,i,i,i,i,
COc1cc(C2C(C#N)=C(N)N(c3cccnc3)C3=C2C(=O)CC(C)(C)C3)ccc1O (stereo not drawn),i,i,i,i,i,nt,nt,nt,nt,
O=C(CS(=O)(=O)c1ccccc1)Nc1nc(-c2ccccc2)cs1,i,i,8.4*,i,i,i,i,i,i,
Cn1c(=O)c2c(nc(N3CCCCCC3)n2CC(O)COc2ccccc2)n(C)c1=O (stereo not drawn),i,i,i,i,i,nt,nt,nt,nt,
CCOC(=O)c1c(NC(=O)CN2CCOCC2)sc2c1CCCC2,i,i,7.1*,i,i,i,i,i,i,
CCOC(=O)C1=C(COC(=O)c2cc(Br)c(Br)s2)NC(=O)NC1C (stereo not drawn),i,i,9.8*,i,i,i,i,i,i,
CCOc1ncccc1C(=O)N(CC)CC(=O)NCc1ccc(Cl)cc1,i,i,i,i,i,nt,nt,nt,nt,
Cc1ccc(Nc2cc(C)c3c(O)cccc3n2)cc1C,i,i,i,i,i,nt,nt,nt,nt,
